Source: PubChem BioAssay (several laboratories)
S1P1 ag pot: S1P1 agonists and agonism potentiators, primary screen, cell-based, primary and confirmation screens, CRE-bla reporter; Sphingosine 1-phosphate receptor 1 (Homo sapiens), P21453; S1P1 CRE-bla cells, forskolin, beta-lactamase FRET, potentiator mode; S1P1 agonist co-added at EC20, 2 nM; 100% = saturating reference agonist, 0% = basal; activation, % at 9.5 µM; 56,000 compounds, 0.57% hits; AID 449, 2006;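 active means activation above a cutoff set at the mean activation of all tested compounds plus 3 SD, cut at about 54% in these data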;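 further: forskolin at 4 µM as EC80 and the EC20 agonist is SEW2871; 100% = SEW2871 at its EC100 plus forskolin at EC80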
S1P3 ag: human S1P3 receptor agonists, primary screen, cell-based, primary and confirmation, NFAT-BLA reporter; Sphingosine 1-phosphate receptor 3 (Homo sapiens), Q99500; S1P3 NFAT-BLA reporter cells, agonism, FRET ratio; relative to 1 µM S1P, basal subtracted; activation, % at 4.5 µM; 60,000 compounds, 0.1% hits; AID 373, 2006;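 active means activation above the screen-wide mean plus 3 SD, cut at about 4.5% in these data, passing the limit was not always enough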
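Assay system: CHO cells stably expressing human S1P3, Gα16 and NFAT-β-lactamase reporter. Timing: overnight plating, 4 h compound 37 °C, 2 h substrate RT. Signal: β-lactamase FRET emission ratio 460/535 nm. Measure: percent activation versus median 1 µM S1P response, basal-subtracted, per plate. Repeats: primary screen single test, confirmation screen in triplicate.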
M1 antagonist: antagonists of rat M1 muscarinic receptor. B-score at 10 µM. 64,000 compounds, 3.4% hits. CHO-M1 cells, Fluo-4 calcium, ACh EC80 antagonist mode; active compounds read low. Muscarinic acetylcholine receptor M1 (Rattus norvegicus), P08482;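 active means calcium fluorescence response, raw or row-and-column corrected B-score, differing from the plate sample mean either way at a set confidence level, mostly lower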
D1 allo mod: D1 CRE-luciferase signal change, two-sided – cell-based, HEK293 D1, dopamine EC30, D1 allosteric modulator project, primary screen; B-score at 10 µM; D(1A) dopamine receptor (Homo sapiens), P21728; 58,000 compounds, 5.9% hits; dopamine EC30 potentiation; actives deviate in either direction;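 active means luminescence count or its row- and column-corrected plate score outside the 99.7% band of the plate's sample wells, on either side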
Target sequence (P21728 whole entry, looked up): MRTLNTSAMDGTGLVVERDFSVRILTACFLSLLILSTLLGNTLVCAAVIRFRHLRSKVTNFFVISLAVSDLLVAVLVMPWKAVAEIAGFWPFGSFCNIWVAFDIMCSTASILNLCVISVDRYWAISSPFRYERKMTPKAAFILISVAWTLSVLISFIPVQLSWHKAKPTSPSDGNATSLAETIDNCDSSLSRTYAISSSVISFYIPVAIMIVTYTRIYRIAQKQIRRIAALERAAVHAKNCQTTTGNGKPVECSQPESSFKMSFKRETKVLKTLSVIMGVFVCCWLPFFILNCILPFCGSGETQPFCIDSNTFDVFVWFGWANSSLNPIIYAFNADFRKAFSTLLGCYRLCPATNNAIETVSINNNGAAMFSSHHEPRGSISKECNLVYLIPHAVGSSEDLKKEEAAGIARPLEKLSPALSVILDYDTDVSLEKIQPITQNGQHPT
M1 ag: M1 muscarinic receptor agonists, primary screen, CHO-M1 cells, Fluo-4 calcium, agonist mode; Muscarinic acetylcholine receptor M1; Fluo-4 calcium fluorescence; active compounds read high; B-score at 10 µM; 64,000 compounds, 3% hits;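 active means fluorescence rise, raw or as B-score row- and column-corrected plate score, outside the 99.7% band of its plate's samples, either direction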
M1 ag confirm: rat M1 muscarinic receptor agonists, confirmation, CHO-M1 cells, Fluo-4 calcium, duplicate retest; shares compounds with M1 ag; Fluo-4 calcium fluorescence, agonist mode; actives lie on both sides; fluorescence change (max-min) at 10 µM; 1,700 compounds, 19% hits;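 active means fluorescence change differs from the solvent-only DMSO control mean at a set confidence level in both duplicate runs; inconclusive means differs from solvent-only control mean in just one of two runs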;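 further: an EC20 dose of acetylcholine follows compound addition during the same imaging run; raw fluorescence intensity difference in instrument units with no normalization to controls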
M4 ag counter: agonist activity at rat M4 receptor, confirmation, counter-screen for M1 allosteric modulator project, cell-based, agonist mode; 1,700 compounds, 9% hits; fluorescence change (max-min) at 10 µM; shares compounds with M1 ag; AID 1741, 2009; CHO M4/Gqi5 cells, Fluo-4 calcium fluorescence; actives lie on both sides;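 active means fluorescence change differing from the plate's solvent-only control wells at 99.7% confidence in both duplicates, whether higher or lower; inconclusive means differs from solvent controls in only one of two duplicates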
* marks the source's active call; other numbers are inactive results; ? = inconclusive; / = no result shown. Hits are enriched below; roughly 11% of the tested compounds scored in any of these assays.

SMILES | S1P1 ag pot | S1P3 ag | M1 antagonist | D1 allo mod | M1 ag | M1 ag confirm | M4 ag counter
COc1ccccc1NC(=O)N1CCN(c2cccc(C(F)(F)F)c2)CC1 | 20 | 1 | -0.43 | -0.32 | -0.97 | / | /
CCn1c(C(=O)N2CCC(C(=O)NCCCSC3CCCCC3)CC2)cc2sccc21 | 14 | -1 | 0.092 | -1.2 | 2.5* | -19* | -49
COc1ccc(OC)c(NS(=O)(=O)c2ccc(SC)cc2)c1 | 16 | -1 | -0.22 | 0.5 | 0.54 | / | /
Cc1nn(Cc2ccc(Cl)cc2)c(C)c1NC(=O)c1cc(-c2ccc3c(c2)OCO3)on1 | 35 | -1 | 0.0093 | -0.68 | -0.19 | / | /
CCOC(=O)c1ccc(-n2c(=O)[nH]c3ccccc3c2=O)cc1 | -2 | -1 | 0.55 | -0.43 | -2* | ? | -75
O=C(CSc1n[nH]c(=O)n1C1CC1)Nc1cc(Cl)ccc1Oc1ccccc1 | 15 | -2 | -2.7* | -2.5 | 6.9* | -14 | -14
Cc1ccc(-c2cn3nc(C)c(C)nc3n2)cc1 | -6 | 1 | 0.4 | -8.5* | 11* | 103* | 83
CN1CCN(Cc2nc3c(c(=O)n(C)c(=O)n3C)n2CCc2ccccc2)CC1 | -8 | 0 | -0.0031 | 0.039 | -0.098 | / | /
O=C(c1cccs1)c1no[n+]([O-])c1C(=O)c1cccs1 | -3 | 1 | -3.2* | -3.6 | 12* | 21 | -3.2
CCc1[nH]nc2c1C1(CCN(C(=O)c3ccccc3)CC1)C(C#N)=C(N)O2 | / | 1 | 0.29 | 0.63 | 0.39 | / | /
CCc1nc(SCC(N)=O)c2c(=O)n(C)c(=O)n(C)c2n1 | -4 | 0 | -0.096 | 0.19 | 0.43 | / | /
Cc1cccc(N2CCN(C(=O)CCn3c(=S)[nH]c4cc5c(cc4c3=O)OCO5)CC2C)c1 (centres undefined) | / | / | -0.17 | 0.37 | 2.5* | -6.2 | -24
Cc1ccc2c(c1C)NC(C(=O)O)C1CC=CC21 (centres undefined) | -24 | -1 | -0.066 | -0.66 | -0.61 | / | /
CCOC(=O)C1=C(C)N=c2s/c(=C\c3cccn3C)c(=O)n2C1c1cccc(OC)c1OC (centres undefined) | -8 | -1 | -0.67 | 0.66 | 55* | 3.4 | 76
COC(=O)c1ccccc1NC(=O)C1CCCN(S(=O)(=O)c2ccc(F)cc2)C1 (centres undefined) | 3 | -1 | 2.1 | -0.012 | 5.5* | 5.8 | -3.6
Cc1ccc(-c2noc(CCC(=O)NCCCN3CCN(c4cccc(Cl)c4)CC3)n2)cc1 | 5 | -1 | -3.7* | -3.9* | 4.4* | ? | -46
C=CCn1c2ccccc2c2nnc(SCc3ccc4nonc4c3)nc21 | -20 | -1 | 0.36 | 1.2 | 2.3* | -22 | -45
O=C1CCC(=O)N1CNc1ccc(Oc2ccccc2)cc1 | 18 | -1 | 0.48 | 0.028 | -3.2* | ? | -52
COc1ccc(CNC(=O)c2ccc(NS(=O)(=O)c3c(C)noc3C)cc2)cc1 | 0 | 0 | 0.38 | 1.4 | -0.75 | / | /
Cc1ccc(C(=O)OCc2cn3ccccc3n2)cc1 | 7 | 0 | -0.57 | 1.8 | 0.12 | / | /
CCOC(=O)C1=C(N)OC2=C(C(=O)CC(C)(C)C2)C1c1ccccc1OCC#N (centres undefined) | 2 | 1 | 0.041 | 0.3 | -0.7 | / | /
C=CCN1C(c2ccc(OCC)cc2)=CS/C1=C(\C#N)c1nnc2n1CCCCC2 | -7 | 0 | -0.61 | -0.49 | 6.6* | -3.7 | -24
COc1ccc(-c2csc(N(CCCN3CCOCC3)C(=O)c3ccco3)n2)cc1 | 8 | 0 | -1.1 | / | 8.8* | -1.5 | -39
Cc1ccc(OCc2nnc(SCc3nc4ccccc4[nH]3)n2Cc2ccco2)cc1 | 50 | -2 | -2.2 | / | 5.5* | ? | -55
COc1ccc(C2C(C#N)=C(N)N3C(=C2C#N)Sc2ccccc23)cc1 (centres undefined) | -22 | 0 | -1.5 | 0.39 | 46* | 131* | 92
SMILES | S1P1 ag pot | S1P3 ag | M1 antagonist | D1 allo mod | M1 ag | M1 ag confirm | M4 ag counter
COc1cc(C(=S)N2CCCCC2)ccc1OCC(=O)N1CCCC1 | -5 | -1 | 0.67 | -0.069 | 0.81 | / | /
COc1ccccc1-c1c(C)oc2c(CN3CCN(C)CC3)c(O)ccc2c1=O | 4 | -3 | 0.019 | / | 0.18 | / | /
C=CCc1ccccc1OCC(O)CN1CCN(Cc2ccc3c(c2)OCO3)CC1 (centres undefined) | -6 | 0 | -5.4* | -5.8* | 6.9* | 9.5 | -22
COc1ccc2oc(-c3ccccc3)c(C(=O)N3CCOCC3)c2c1 | 11 | 0 | -0.00046 | 1.8 | 4* | -24 | -32
O=C(COc1ccccc1)Nc1ccccc1C(=O)NCc1ccco1 | -5 | -2 | -0.43 | 0.59 | 6.7* | ? | -42
O=C(c1cn(-c2ccccc2)nc1-c1ccc(Cl)s1)N1CCOCC1 | 6 | 0 | -0.25 | 0.39 | 7.7* | -27 | -26
O=C(CCn1c(=O)oc2ccccc21)NCCN1CCc2ccccc2C1 | 1 | -1 | 0.41 | -0.12 | 3.3* | -7.5 | -30
CCCCCn1c(CNC(=O)c2cccs2)nc2ccccc21 | / | / | 0.19 | / | 0.045 | / | /
CCOC(=O)Cn1c2ccc(OC)cc2c2nc3ccccc3nc21 | 11 | -2 | -0.2 | 0.03 | 19* | -10 | -21
COc1ccc(C2=CC(c3c(C)nn(-c4ccccc4)c3Cl)n3nnnc3N2)cc1OC (centres undefined) | -4 | 1 | 1.8 | 2 | 5.5* | 38 | 8.5
C=CCn1c(=O)/c(=C/c2ccc(C)o2)s/c1=C(/C#N)C(=O)c1ccccc1 | 6 | 0 | 0.32 | 0.75 | 12* | 86* | 275*
COC(=O)c1sc(S(=O)(=O)N2CCC(C)CC2)c(C(=O)OC)c1C | -12 | 0 | 0.024 | 3.3 | 0.013 | / | /
Cc1ccc2c(c1)[nH]c1c(=O)n(CCN3CCNCC3)cnc12 | 21 | 0 | 0.55 | -0.35 | -2 | / | /
Cn1c(NC(=O)c2cc(Cl)ccc2Cl)cc(=O)n(C)c1=O | -26 | 1 | -0.019 | 0.46 | -0.89 | / | /
O=C(CCCC(=O)N(CC(=O)NC1CCCC1)Cc1ccc2c(c1)OCO2)Nc1ccccn1 | -8 | 0 | -1.9 | -0.21 | -0.024 | / | /
CCOC(=O)N1CCN(c2c(NCCN3CCN(Cc4ccccc4)CC3)c(=O)c2=O)CC1 | -3 | 0 | -0.6 | 0.2 | -0.95 | / | /
COc1ccc2nc3c(cc2c1)c(NC(=O)C1CCCO1)nn3CC(C)C (centres undefined) | -19 | 1 | -0.82 | -0.0025 | 4.3* | 3.3 | -23
